In ChEMBL document CHEMBL3044840, “Antifungal activities of metabolites produced by a termite-associated Streptomyces canus BYB02” (J Agric Food Chem, 2013):
Values after ≈ are worked out from the molar mass of the structure shown.

Key:
[1] = tested on: Pyricularia grisea; assay: Antifungal activity against Magnaporthe grisea in fourth-leaf stage of rice plant assessed as preventive efficacy at 100 ug/ml after 11 days relative to control; type: functional
[2] = tested on: Rhizoctonia solani; assay: Antifungal activity against Rhizoctonia solani assessed as inhibition of mycelial growth; type: functional, organism-based
Summary of the method: (§1)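 Mycelial growth on potato dextrose agar in 9 cm dishes containing serial concentrations of sample, dissolved in aqueous 1% DMSO/4% Tween-80. Mycelium inoculated at plate centre and incubated in the dark at 28 °C until control growth reached the dish edge. Inhibition (%) = (1 − Da/Db) × 100 from growth-zone diameters. IC50 by probit analysis. Cycloheximide as positive control. Run in triplicate.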

[3] = tested on: Dothiorella gregaria; assay: Antifungal activity against Dothiorella gregaria assessed as inhibition of mycelial growth; type: functional, organism-based; summary of the method: as §1
[4] = tested on: Fusarium graminearum; assay: Antifungal activity against Fusarium graminearum assessed as inhibition of mycelial growth; type: functional, organism-based
Summary of the method: (§2)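 Poisoned-food assay. Serial concentrations in aqueous 1% DMSO/4% Tween-80 were mixed into molten potato dextrose agar. Mycelium was inoculated at the plate centre and incubated in the dark at 28 °C until control growth reached the dish edge. Inhibition % = (1 − Da/Db) × 100 from colony diameters. IC50 by probit analysis; run in triplicate.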

[5] = tested on: Pyricularia grisea; assay: Antifungal activity against Magnaporthe grisea assessed as inhibition of mycelial growth; type: functional, organism-based; summary of the method: as §2
[6] = tested on: Fusarium oxysporum f. sp. cucumerinum; assay: Antifungal activity against Fusarium oxysporum f. sp. cucumerinum assessed as inhibition of mycelial growth; type: functional, organism-based; summary of the method: as §1
[7] = tested on: Cytospora mali; assay: Antifungal activity against Valsa mali assessed as inhibition of mycelial growth; type: functional, organism-based; summary of the method: as §1
[8] = tested on: Pyricularia grisea; assay: Antifungal activity against Magnaporthe grisea assessed as inhibition of spore germination after 12 hr by light microscopic analysis; type: functional, organism-based
Summary of the method: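 M. oryzae spores were taken from 7-day oatmeal–tomato agar cultures. 50 μL of compound in 1% DMSO/4% Tween-80 was mixed with 50 μL spore suspension (2.5 × 10^5 spores). 40 μL drops went on slides, in triplicate. Slides were kept in a moist chamber at 28 °C for 12 h. About 100 spores per replicate were scored; IC50 by probit analysis.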

[9] = tested on: Pyricularia grisea; assay: Antifungal activity against Magnaporthe grisea in fourth-leaf stage of rice plant assessed as curative efficacy at 100 ug/ml after 11 days relative to control; type: functional

Row | SMILES | Activity [1] [%] | IC50 [2] [µg/mL] | IC50 [3] [µg/mL] | IC50 [4] [µg/mL] | IC50 [5] [µg/mL] | IC50 [6] [µg/mL] | IC50 [7] [µg/mL] | IC50 [8] [µg/mL] | Activity [9] [%]
1 | COC(=O)Nc1nc2ccccc2[nH]1 [CARBENDAZIM] | 58.7 |  |  |  |  |  |  |  | 
2 | C[C@@H]1C[C@@H]([C@H](O)CC2CC(=O)NC(=O)C2)C(=O)[C@@H](C)C1 [CYCLOHEXIMIDE] |  | 0.3 (≈ 1.07 µM) | 0.9 (≈ 3.2 µM) | 3.3 (≈ 11.7 µM) | 2.3 (≈ 8.17 µM) | 4.9 (≈ 17.4 µM) | 0.3 (≈ 1.07 µM) |  | 
3 | Cc1cc(O)c2c3c4c(cc(O)c13)C(C)(C)C(=O)c1c(O)cc(O)c(c1-4)C2=O [HELIOMYCIN] | 66.8 | > 100 | > 100 | > 100 | 3.8 (≈ 10.1 µM) | > 100 | 1.1 (≈ 2.92 µM) | 5.55 (≈ 14.7 µM) | <25
4 | Cc1cc(O)cc2cc3c(c(O)c12)C(=O)c1c(O)cc(O)cc1C3=O [TETRACENOMYCIN D] |  |  |  |  | > 25 |  | > 25 |  | 
